In ChEMBL document CHEMBL4414622, “Synthesis, Purification, and Selective β2-AR Agonist and Bronchodilatory Effects of Catecholic Tetrahydroisoquinolines from Portulaca oleracea” (J Nat Prod, 2019):
The source made the active and inactive calls. The calls are words filed in the database; no cut-off is given here.

Legend:
[1] = molecular target: Beta-1 adrenergic receptor (Homo sapiens) (UniProt P08588); experiment: Agonist activity at human beta1 adrenergic receptor expressed in CHOK1 cells co-expressing Galpha15 assessed as increase in calcium influx by measuring fluorescence intensity at 100 uM by FLIPR assay relative to epinephrine; type: functional, cell-based
Chain of Beta-1 adrenergic receptor (Homo sapiens) (P08588 whole entry, looked up): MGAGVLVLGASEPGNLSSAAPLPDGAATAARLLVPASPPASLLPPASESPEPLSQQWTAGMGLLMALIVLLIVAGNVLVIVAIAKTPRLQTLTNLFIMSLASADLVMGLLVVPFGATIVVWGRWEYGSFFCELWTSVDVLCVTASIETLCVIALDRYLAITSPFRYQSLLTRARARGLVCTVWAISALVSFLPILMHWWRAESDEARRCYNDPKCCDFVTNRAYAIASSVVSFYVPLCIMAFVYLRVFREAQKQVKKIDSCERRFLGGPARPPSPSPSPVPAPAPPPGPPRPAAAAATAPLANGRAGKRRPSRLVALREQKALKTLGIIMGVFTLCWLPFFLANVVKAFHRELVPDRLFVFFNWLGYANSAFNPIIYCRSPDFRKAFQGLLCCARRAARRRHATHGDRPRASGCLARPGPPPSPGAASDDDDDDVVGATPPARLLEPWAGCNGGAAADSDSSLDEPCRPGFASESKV
How it was run: (§1)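 Stably transfected CHO-K1/Gα15 lines (ADRB1, ADRB2 or ADRA1B) grown in Ham's F12 with 10% FBS, Zeocin and Hygromycin B at 37 °C. Seeded 1.5 × 10⁴ cells/well, 18 h, then Calcium 4 dye 1 h at 37 °C and 15 min room temperature. Compound (100 μM) added at 21 s of a 120 s FLIPR Tetra read. Stocks were 100 mM in DMSO, diluted in HBSS/20 mM HEPES pH 7.4. n = 4.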

[2] = molecular target: T1, Alpha-1B adrenergic receptor (Homo sapiens) (UniProt P35368); experiment: Agonist activity at human alpha1 beta adrenergic receptor expressed in CHOK1 cells co-expressing Galpha15 assessed as increase in calcium influx by measuring fluorescence intensity at 100 uM by FLIPR assay relative to epinephrine; type: functional, cell-based; how it was run: as §1
T1 sequence (whole entry): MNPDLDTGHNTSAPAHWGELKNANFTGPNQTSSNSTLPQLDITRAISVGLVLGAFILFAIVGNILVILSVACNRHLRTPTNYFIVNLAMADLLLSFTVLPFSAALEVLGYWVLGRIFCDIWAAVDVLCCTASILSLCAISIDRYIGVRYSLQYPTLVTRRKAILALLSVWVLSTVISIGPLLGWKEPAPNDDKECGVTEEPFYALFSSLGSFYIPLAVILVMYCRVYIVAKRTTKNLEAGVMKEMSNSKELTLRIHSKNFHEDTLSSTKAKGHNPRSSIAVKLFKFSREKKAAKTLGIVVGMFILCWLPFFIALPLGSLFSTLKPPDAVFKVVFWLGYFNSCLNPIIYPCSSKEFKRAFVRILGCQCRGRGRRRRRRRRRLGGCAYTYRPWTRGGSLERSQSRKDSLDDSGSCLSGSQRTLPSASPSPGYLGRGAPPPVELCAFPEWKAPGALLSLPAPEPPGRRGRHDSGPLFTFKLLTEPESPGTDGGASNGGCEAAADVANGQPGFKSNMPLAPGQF

[3] = molecular target: Beta-2 adrenergic receptor (Homo sapiens) (UniProt P07550); experiment: Agonist activity at human beta2 adrenergic receptor expressed in CHOK1 cells co-expressing Galpha15 assessed as increase in calcium influx by measuring fluorescence intensity at 100 uM by FLIPR assay relative to isoproterenol; type: functional, cell-based; how it was run: as §1
Chain of Beta-2 adrenergic receptor (Homo sapiens) (P07550 whole entry, looked up): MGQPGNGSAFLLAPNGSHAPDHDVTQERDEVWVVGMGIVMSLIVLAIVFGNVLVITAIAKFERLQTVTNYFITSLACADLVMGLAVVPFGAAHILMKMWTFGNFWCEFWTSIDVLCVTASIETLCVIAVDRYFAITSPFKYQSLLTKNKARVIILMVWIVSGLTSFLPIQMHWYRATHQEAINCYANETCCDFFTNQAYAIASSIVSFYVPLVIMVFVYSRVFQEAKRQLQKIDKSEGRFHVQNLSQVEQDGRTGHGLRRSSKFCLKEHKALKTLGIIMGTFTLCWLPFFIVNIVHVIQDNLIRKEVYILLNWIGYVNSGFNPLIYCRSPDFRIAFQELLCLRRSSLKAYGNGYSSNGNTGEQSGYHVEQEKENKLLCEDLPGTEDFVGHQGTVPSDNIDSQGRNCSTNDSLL

[4] = molecular target: Beta-2 adrenergic receptor (Cavia porcellus, UniProt Q8K4Z4); experiment: Agonist activity at beta2 adrenergic receptor in guinea pig tracheal smooth muscle assessed as inhibition of histamine-induced tracheal smooth muscle contraction by measuring spasmolysis in absence of beta adrenergic receptor antagonist propranolol
Chain of Beta-2 adrenergic receptor (Q8K4Z4 whole entry): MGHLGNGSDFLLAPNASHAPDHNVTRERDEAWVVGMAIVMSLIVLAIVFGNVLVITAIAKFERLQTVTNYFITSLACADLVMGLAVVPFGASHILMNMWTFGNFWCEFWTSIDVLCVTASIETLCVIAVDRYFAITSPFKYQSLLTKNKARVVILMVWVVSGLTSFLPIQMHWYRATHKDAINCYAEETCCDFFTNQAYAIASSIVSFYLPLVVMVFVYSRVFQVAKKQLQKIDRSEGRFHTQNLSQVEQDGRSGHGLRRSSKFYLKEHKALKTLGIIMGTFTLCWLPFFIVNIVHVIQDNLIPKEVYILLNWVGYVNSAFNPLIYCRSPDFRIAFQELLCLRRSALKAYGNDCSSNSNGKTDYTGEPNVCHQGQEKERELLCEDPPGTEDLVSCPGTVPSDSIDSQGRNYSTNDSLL

[5] = molecular target: Beta-2 adrenergic receptor (Cavia porcellus) (UniProt Q8K4Z4); experiment: Agonist activity at beta2 adrenergic receptor in guinea pig tracheal smooth muscle assessed as inhibition of histamine-induced tracheal smooth muscle contraction by measuring spasmolysis preincubated for 15 mins in presence of beta adrenergic receptor antagonist propranolol followed by histamine addition
Chain of Beta-2 adrenergic receptor (Cavia porcellus) (Q8K4Z4 whole entry, looked up): as the sequence (Q8K4Z4 whole entry) above

Activity [1] | Activity [2] [%] | Activity [3] | EC50 [4] [µM] | SMILES | inhibition [5]
– | – | – | 0.0079 | CC(C)NCC(O)c1ccc(O)c(O)c1 (stereo unspecified) [ISOPROTERENOL] | –
inactive | 11.8 | inactive | – | COc1cc(C2NCCc3cc(O)c(O)cc32)ccc1O (stereo unspecified) | –
-6.22% | 24.2 | – | – | Oc1cc2c(cc1O)CCN=C2 | –
-20.3% | 22.3 | -11.1% | – | OCc1ccc(C2NCCc3cc(O)c(O)cc32)o1 (stereo unspecified) | –
inactive | 16.6 | inactive | – | Oc1ccc(C2NCCc3cc(O)c(O)cc32)cc1O (stereo unspecified) | –
-10.4% | 13.7 | – | – | OCc1ccc(C2=NCCc3cc(O)c(O)cc32)o1 | –
-6.31% | 15.9 | – | – | CC1=NCCc2cc(O)c(O)cc21 | –

The remaining lines, values behind:

SMILES | Activity [1] | Activity [2] [%] | Activity [3] | EC50 [4] [µM] | inhibition [5]
Oc1cc2c(cc1O)C(c1cccc3ccccc13)NCC2 (stereo unspecified) | inactive | 43.8 | inactive | – | –
COc1ccc(C2NCCc3cc(O)c(O)cc32)cc1 (stereo unspecified) | inactive | 18.5 | inactive | – | –
CC(C)C[C@H]1NCCc2cc(O)c(O)cc21 | inactive | 20.5 | – | – | –
Oc1cc2c(cc1O)C(c1ccccc1)NCC2 (stereo unspecified) | inactive | 51.5 | inactive | – | –
Oc1cc2c(cc1O)C(c1ccco1)=NCC2 | 73.5% | 13.4 | – | – | –
COc1cc(C2NCCc3cc(O)c(O)cc32)cc(OC)c1OC (stereo unspecified) | inactive | 20.5 | inactive | – | –
CC1NCCc2cc(O)c(O)cc21 (stereo unspecified) | -11.4% | 22.1 | 2.91% | – | –
Oc1cccc(C2NCCc3cc(O)c(O)cc32)c1 (stereo unspecified) | inactive | 14.5 | inactive | – | –
Oc1cc2c(cc1O)[C@@H](Cc1ccccc1)NCC2 | 80.3% | 6.1 | – | – | –
C[C@@H]1NCCc2cc(O)c(O)cc21 | -9.5% | 19.2 | – | – | –
Oc1ccc(C2NCCc3cc(O)c(O)cc32)cc1 (stereo unspecified) | inactive | 31.9 | inactive | – | –
CC(C)CC1NCCc2cc(O)c(O)cc21 (stereo unspecified) | inactive | 7.7 | 64.5% | 2.8 | Dose-dependent effect
Oc1cc2c(cc1O)C(c1ccco1)NCC2 (stereo unspecified) | -35.3% | 15.6 | -9.23% | – | –
Oc1cc2c(cc1O)C(Cc1ccccc1)NCC2 (stereo unspecified) | 99.9% | 39.4 | 44.7% | 0.8 | Dose-dependent effect
COc1ccccc1C1NCCc2cc(O)c(O)cc21 (stereo unspecified) | inactive | 36.3 | inactive | – | –
